This is an account of results in ChEMBL document CHEMBL1146352, “Synthesis of furopyrazole analogs of 1-benzyl-3-(5-hydroxymethyl-2-furyl)indazole (YC-1) as novel anti-leukemia agents” (2007).

Molecules are shown by their SMILES. The source made the active and inactive calls. No cut-off for these calls is given here. A value given as a limit tells only on which side of the number the result lay.

Test [1] concerns HL-60. The test is described as follows: Cytotoxicity against HL60 cells by Propidium iodide exclusion assay. In kind it is functional. As to conditions: Homo sapiens, read-out: ED50 (the source's name). The gist of the method: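 HL-60 cells seeded at 2.5 × 10⁵ cells/mL and treated at a range of concentrations for 24, 48 and 72 h at 37 °C. Viable cells were scored by propidium iodide exclusion on flow cytometry. Viability is given as the ratio of treated to control cells. ED50 derived; three independent experiments, mean ± SD.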

Test [2] deals with HL-60. Kind of test: Induction of HL60 cell differentiation assessed as nitroblue tetrazolium reduction activity at 26 uM after 72 hrs. More on the design: scale not given: the % may be the effect or the level left. In kind it is functional, Homo sapiens. Summed up: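 Cells treated 72 h (ATRA co-treatment at 1 µM where stated) were suspended in HBSS at 1 × 10⁶ cells/mL. Mixed with an equal volume of HBSS stock containing 1 mg/ml NBT and 5 µg/mL TPA, then held 30 min at 37 °C. Cells with formazan deposits were counted microscopically, at least 200 cells. Three experiments, each in duplicate.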

Test [3] deals with HT60. The test is described as follows: Induction of apoptosis in […] cells at 26 uM after 48 hrs. In kind it is functional, cell-based. As to conditions: Homo sapiens. Summed up: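 HL-60 cells were cultured 72 h or 48 h with compound, with 0.1% (v/v) DMSO as the control. Nuclei were stained with DAPI and examined microscopically (400×) for nuclear shrinkage and chromatin condensation.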

The test system of test [4] is HL-60 (Homo sapiens). Kind of test: Induction of apoptosis in HL-60 cells after 72 hrs.

In the case of `Cc1cc2c(o1)c(-c1ccc(CO)cc1)nn2-c1ccccc1`, the EC50 in test [1] was more than 20 µM.

In the case of `Cc1cc2c(o1)c(-c1ccc(C(=O)O)cc1)nn2Cc1ccccc1`, the EC50 in test [1] was more than 20 µM.

Turning to `Cc1cc2c(o1)c(-c1ccc(C(=O)O)cc1)nn2-c1ccccc1`, the EC50 in test [1] was more than 20 µM.

For `OCc1ccc(-c2nn(Cc3ccccc3)c3ccccc23)o1`, the Activity in test [2] is 3.56%. In addition, the AD50 result in test [3] is “Active”. The outcome in test [4] was inactive.
